# Assay results from different studies.
# Read-out: cell growth or viability
Structure (SMILES),cell line,test,setting,quantity,result
COC(=O)c1c(C)ncn1CC(c1c[nH]c2ccc(C)cc12)c1c[nH]c2ccc(C)cc12,human Fibroblast,MTS,"20 µM, 24 h",inhibition,13.8%
CC(C)(CO)Cn1nc(-c2ccc3cc(OC4CC4)ccc3c2)c2c(N)ncnc21,CRL8155,,,GI50,> 10000 nM
CCN(CC)CCOC(=O)C1(c2ccc([N+](=O)[O-])cc2)CCCC1,HN-6,,72 h,IC50,> 20 µM
CC(C)Nc1ccnc(Nc2cccc(C(C)(C)C)c2)n1,MV4-11,ATP luminescence,72 h,EC50,> 13 µM
COC(=O)c1c(C)ncn1CC(c1c[nH]c2ccccc12)c1c[nH]c2ccccc12,human Fibroblast,MTS,"20 µM, 24 h",inhibition,12%
COc1ccc(-c2ccc(-c3ccc(C(=N)N)nc3)s2)cc1,MDA-MB-468,SRB,,GI50,1630 nM
CCc1ncn(CC(c2c[nH]c3ccc(C)cc23)c2c[nH]c3ccc(C)cc23)c1C(=O)OC,human Fibroblast,MTS,"20 µM, 24 h",inhibition,6.7%
COc1cc(-c2ccc(-c3ccc(C(=N)N)nc3)s2)cc(OC)c1OC,LOX IMVI,SRB,,GI50,1870 nM
COC(C)(C)CCC[C@](C)(O)[C@H]1CC[C@]2(C)[C@@H]1[C@H](O)C[C@@H]1[C@@]3(C)CC[C@H](O)C(C)(C)[C@@H]3CC[C@]12C,BEAS-2B,MTT,72 h,IC20,4.46 µM
CC(C)Nc1ccnc(Nc2cccc(-c3ccncc3)c2)n1,MV4-11,ATP luminescence,72 h,EC50,> 15 µM
Cc1cc2c(cc1N1C(=O)c3cccc4c(CCCO)ccc(c34)C1=O)n(C)c(=O)n2C (racemic),769-P,resazurin,,GI50,3210 nM
CC[C@H](C)Nc1ccnc(Nc2cccc(-c3cccnc3)c2)n1,MV4-11,ATP luminescence,72 h,EC50,0.065 µM
N#Cc1ccc(COC[C@H]2O[C@@H](n3c(NCc4ccc(Cl)c(Cl)c4)nc4c(N)ncnc43)[C@H](O)[C@@H]2O)cc1,HN-6,,72 h,IC50,4.86 µM
Fc1ccc(Nc2nccc(NC3CCCCC3)n2)cc1,MV4-11,ATP luminescence,72 h,EC50,> 3 µM
CC(C)(CO)Cn1nc(-c2ccc3nc(OC4CC4)ccc3c2)c2c(N)ncnc21,CRL8155,,,GI50,> 10000 nM
C[C@H](Nc1ccnc(Nc2cccc(-c3cccnc3)c2)n1)C(=O)O,MV4-11,ATP luminescence,72 h,EC50,> 8 µM
CCOC(=O)c1c(C)ncn1CC(c1cn(C)c2ccc([N+](=O)[O-])cc12)c1cn(C)c2ccc([N+](=O)[O-])cc12,human Fibroblast,MTS,"20 µM, 24 h",inhibition,21.1%
CC(C)Nc1ccnc(Nc2cccc(-c3nccs3)c2)n1,MV4-11,ATP luminescence,72 h,EC50,9.46 µM
CC(C)=CCC[C@](C)(O)[C@H]1CC[C@]2(C)[C@@H]1[C@H](O)C[C@@H]1[C@@]3(C)CC[C@H](O[C@@H]4O[C@H](CO)[C@@H](O)[C@H](O)[C@H]4O[C@@H]4O[C@H](CO)[C@@H](O)[C@H](O)[C@H]4O)C(C)(C)[C@@H]3CC[C@]12C,BEAS-2B,MTT,72 h,IC80,> 100 µM
